The results in this text go back to ChEMBL document CHEMBL4732031, “Novel fluorinated ring-fused chlorins as promising PDT agents against melanoma and esophagus cancer” (RSC Med Chem, 2021).

Data set [1] can be described thus: Drug uptake in human A375 cells at 500 nM incubated for 24 hrs by fluorescence emission spectroscopic analysis. The format is ADME, cell-based. Particulars: a-375, 24 h, 0.5 µM. The procedure, abridged:
(§1)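 Cells (5 × 10^5) were exposed to 500 nM sensitizer for 24 h in the dark, then PBS-washed, disrupted in DMSO, scraped and centrifuged. Supernatant fluorescence was read with excitation at 405 and 420 nm. Intracellular concentration was calculated from a calibration curve of each sensitizer in DMSO; mean ± SE.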

For data set [2], the system named is OE19. Briefly: Cytotoxicity against human OE19 cells assessed as cell viability measured after 24 hrs by MTT assay. The format is cell-based. Particulars: OE19, 24 h. The gist of the method:
(§2)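 Dark control run in A375 (DMEM) or OE19 (RPMI 1640) cells, plated overnight. Sensitizers were diluted from a 1 mg/mL DMSO stock and given at 1 nM–10 μM, with a 1% DMSO vehicle control. Cells were incubated 24 h at 37 °C in the dark, PBS-washed, refed and not irradiated. Read-out was MTT (0.5 mg/mL, 4 h) with formazan dissolved in HCl/isopropanol, as % of vehicle; IC50 taken from dose–response curves.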
(Tetrazolium assays rely on reduction of a dye to a coloured formazan, in cell work by metabolically active cells.)

Data set [3] is described as follows: Drug uptake in human OE19 cells at 500 nM incubated for 24 hrs by fluorescence emission spectroscopic analysis. The format is ADME, cell-based. To be noted: oe19, 24 h, 0.5 µM. The gist of the method:
as §1

In data set [4] the test system is A-375. The data set can be described thus: Photocytotoxicity against human A375 cells assessed as cell viability after 24 hrs in presence of light irradiation by MTT assay. To be noted: A-375, light or radiation study. The format is functional, cell-based. The procedure, abridged: (§3)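 A375 (DMEM) or OE19 (RPMI 1640) cells were plated overnight and given sensitizer at 1 nM–10 μM, diluted from a 1 mg/mL DMSO stock, with a 1% DMSO vehicle control. After 24 h dark incubation at 37 °C, cells were PBS-washed and refed.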

The subject of data set [5] is A-375. The data set can be described thus: Cytotoxicity against human A375 cells assessed as cell viability measured after 24 hrs by MTT assay. The format is cell-based. Particulars: A-375, 24 h. The procedure, abridged:
as §2

The subject of data set [6] is OE19. The data set can be described thus: Photocytotoxicity against human OE19 cells assessed as cell viability after 24 hrs in presence of light irradiation by MTT assay. The format is functional, cell-based. To be noted: OE19, light or radiation study. The gist of the method:
as §3

A value given as a limit tells only on which side of the number the result lay.

By IC50 is commonly meant the concentration needed to halve the response being measured. For the compound `OCCOCCNc1c(F)c(F)c(-c2c3nc(c(-c4c(F)c(F)c(NCCOCCO)c(F)c4F)c4ccc([nH]4)c(-c4c(F)c(F)c(NCCOCCO)c(F)c4F)c4nc(c(-c5c(F)c(F)c(NCCOCCO)c(F)c5F)c5ccc2[nH]5)C2Cc5c(CO)c(CO)nn5CC42)C=C3)c(F)c1F` (stereo not given), the Drug uptake is on record as 254 nM in data set [1] and 202 nM in data set [3]. Also, the IC50 in data set [2] was more than 10 µM; in data set [4], 0.013 µM; in data set [5], more than 10 µM; in data set [6], 0.027 µM.
As for `COC(=O)c1nn2c(c1C(=O)OC)CC1c3nc(c(-c4c(F)c(F)c(F)c(F)c4F)c4ccc([nH]4)c(-c4c(F)c(F)c(F)c(F)c4F)c4nc(c(-c5c(F)c(F)c(F)c(F)c5F)c5ccc([nH]5)c3-c3c(F)c(F)c(F)c(F)c3F)C=C4)C1C2` (stereo not given), the half-maximal inhibitory concentration (IC50) in data set [2] is more than 10 µM; in data set [4] it was 6.68 µM; in data set [5] it was more than 10 µM; in data set [6], 5.61 µM.
Take `COC(=O)c1nn2c(c1C(=O)OC)CC1c3nc(c(-c4c(F)c(F)c(NCCOCCO)c(F)c4F)c4ccc([nH]4)c(-c4c(F)c(F)c(NCCOCCO)c(F)c4F)c4nc(c(-c5c(F)c(F)c(NCCOCCO)c(F)c5F)c5ccc([nH]5)c3-c3c(F)c(F)c(NCCOCCO)c(F)c3F)C=C4)C1C2` (stereo not given): in data set [1], the Drug uptake is 148 nM. Moreover, the IC50 in data set [2] is more than 10 µM; in data set [4], 0.913 µM; in data set [5] it was more than 10 µM; in data set [6], 0.105 µM.
For `OCc1nn2c(c1CO)CC1c3nc(c(-c4c(F)c(F)cc(F)c4F)c4ccc([nH]4)c(-c4c(F)c(F)cc(F)c4F)c4nc(c(-c5c(F)c(F)cc(F)c5F)c5ccc([nH]5)c3-c3c(F)c(F)cc(F)c3F)C=C4)C1C2` (stereo not given), the Drug uptake in data set [1] came out at 128 nM. The 50% inhibitory concentration (IC50) was more than 10 µM in data set [2], 0.072 µM in data set [4], more than 10 µM in data set [5] and 0.056 µM in data set [6].
